{
  "source": "ChEMBL document CHEMBL4261600",
  "about": "(Eur J Med Chem, 2018)",
  "key": {"[1]": {"test": "AUC (0 to t) in mouse at 10 mg/kg, po by LC-MS/MS analysis", "format": "ADME, organism-based", "conditions": "in vivo", "method_in_brief": "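Non-compartmental PK. Male SD rats 190-210 g, mice and beagle dogs acclimatized one week, fasted 12 h with water, split into iv and po groups (mice 48, rats 6, dogs 6). iv 3/3/2 mg/kg (mice/rats/dogs); po 10/20/10 mg/kg; vehicle DMSO in 5% glucose water. Blood at 2 or 5 to 720 min; plasma protein-precipitated with methanol, caffeine internal standard, LC-MS/MS.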"}, "[2]": {"test": "MRT (0 to t) in mouse at 3 mg/kg, iv by LC-MS/MS analysis", "format": "ADME, organism-based", "conditions": "in vivo"}, "[3]": {"tested_on": "Tyrosine-protein kinase ABL1 (Homo sapiens), P00519 [F317I]", "test": "Binding affinity to human phosphorylated ABL1 F317I mutant (S229 to K512 residues) expressed in mammalian expression system assessed as remaining unbound target protein level at 1000 nM by Kinomescan method relative to control", "method_in_brief": "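Single-point competition binding screen across a panel of 468 kinases and mutants, with the inhibitor at 1 μM. Binding is read out as percent of a DMSO control, and targets below 1 percent control were classed as strong binders.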"}, "[4]": {"molecular_target": "Serine/threonine-protein kinase B-raf (Homo sapiens) (UniProt P15056)", "test": "Binding affinity to wild-type human partial length BRAF (S429 to E741 residues) expressed in mammalian expression system assessed as remaining unbound target protein level at 1000 nM by Kinomescan method relative to control", "method_in_brief": "(§1)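 Profiled in a KINOMEscan binding panel with the inhibitor at a single concentration of 1 μM. Binding to each kinase was read out as percent of control, relative to a DMSO control. Strong binders were defined as those with a percent control value below 1.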"}, "[5]": {"molecular_target": "Casein kinase II subunit alpha' (Homo sapiens) (UniProt P19784)", "test": "Binding affinity to wild-type human full length CSNK2A2 (M1 to R350 residues) expressed in mammalian expression system assessed as remaining unbound target protein level at 1000 nM by Kinomescan method relative to control", "method_in_brief": "(§2)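 KINOMEscan competition binding profile across a panel of 468 kinases and mutants, with the inhibitor tested at a single concentration of 1 μM. Binding is reported as percent of control, meaning signal relative to a DMSO control.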"}, "[6]": {"molecular_target": "Dual specificity tyrosine-phosphorylation-regulated kinase 2 (Homo sapiens) (UniProt Q92630)", "test": "Binding affinity to wild-type human full length DYRK2 (M1 to S528 residues) expressed in mammalian expression system assessed as remaining unbound target protein level at 1000 nM by Kinomescan method relative to control", "method_in_brief": "as §2"}, "[7]": {"tested_on": "Epidermal growth factor receptor (Homo sapiens), P00533 [L858R]", "test": "Binding affinity to human partial length EGFR L858R mutant (R669 to V1011 residues) expressed in bacterial expression system assessed as remaining unbound target protein level at 1000 nM by Kinomescan method relative to control", "method_in_brief": "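KINOMEscan competition-binding profiling across the panel of 468 kinases and mutants, with inhibitor tested at 1 μM. Binding is expressed as percent of control, with DMSO as the reference control.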"}, "[8]": {"molecular_target": "Ephrin type-A receptor 5 (Homo sapiens) (UniProt P54756)", "test": "Binding affinity to wild-type human partial length EPHA5 (T627 to V930 residues) expressed in bacterial expression system assessed as remaining unbound target protein level at 1000 nM by Kinomescan method relative to control"}, "[9]": {"molecular_target": "Focal adhesion kinase 1 (Homo sapiens) (UniProt Q05397)", "test": "Binding affinity to wild-type human partial length FAK (D402 to R696 residues) expressed in bacterial expression system assessed as remaining unbound target protein level at 1000 nM by Kinomescan method relative to control"}, "[10]": {"molecular_target": "Homeodomain-interacting protein kinase 1 (Homo sapiens) (UniProt Q86Z02)", "test": "Binding affinity to wild-type human partial length HIPK1 (M146 to I555 residues) expressed in mammalian expression system assessed as remaining unbound target protein level at 1000 nM by Kinomescan method relative to control"}, "[11]": {"molecular_target": "Insulin receptor (Homo sapiens) (UniProt P06213)", "test": "Binding affinity to wild-type human partial length INSR (P997 to E1318 residues) expressed in mammalian expression system assessed as remaining unbound target protein level at 1000 nM by Kinomescan method relative to control", "method_in_brief": "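KINOMEscan binding panel of 468 kinases/mutants. Inhibitor was tested at a single concentration of 1 μM. Binding is reported as percent of control, defined relative to a DMSO control.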"}, "[12]": {"molecular_target": "Misshapen-like kinase 1 (Homo sapiens) (UniProt Q8N4C8)", "test": "Binding affinity to wild-type human partial length MINK (M1 to K312 residues) expressed in mammalian expression system assessed as remaining unbound target protein level at 1000 nM by Kinomescan method relative to control"}, "[13]": {"molecular_target": "Serine/threonine-protein kinase PAK 2 (Homo sapiens) (UniProt Q13177)", "test": "Binding affinity to wild-type human partial length PAK2 (P151 to R525 residues) expressed in bacterial expression system assessed as remaining unbound target protein level at 1000 nM by Kinomescan method relative to control"}, "[14]": {"molecular_target": "Phosphatidylinositol 5-phosphate 4-kinase type-2 gamma (Homo sapiens) (UniProt Q8TBX8)", "test": "Binding affinity to wild-type human partial length PIP5K2C (M1 to A421 residues) expressed in mammalian expression system assessed as remaining unbound target protein level at 1000 nM by Kinomescan method relative to control"}, "[15]": {"molecular_target": "Ribosomal protein S6 kinase alpha-1 (Homo sapiens) (UniProt Q15418)", "test": "Binding affinity to wild-type human partial length C-termianl RSK1 kinase domain 2 (P360 to L681 residues) expressed in bacterial expression system assessed as remaining unbound target protein level at 1000 nM by Kinomescan method relative to control", "method_in_brief": "as §1"}, "[16]": {"molecular_target": "SRSF protein kinase 3 (Homo sapiens) (UniProt Q9UPE1)", "test": "Binding affinity to wild-type human partial length SRPK3 (P41 to P567 residues) expressed in bacterial expression system assessed as remaining unbound target protein level at 1000 nM by Kinomescan method relative to control"}, "[17]": {"molecular_target": "Serine/threonine-protein kinase TAO2 (Homo sapiens) (UniProt Q9UL54)", "test": "Binding affinity to wild-type human partial length TAOK2 (M1 to A320 residues) expressed in mammalian expression system assessed as remaining unbound target protein level at 1000 nM by Kinomescan method relative to control"}, "[18]": {"molecular_target": "TGF-beta receptor type-1 (Homo sapiens) (UniProt P36897)", "test": "Binding affinity to wild-type human partial length TGFBR1 (D179 to M503 residues) expressed in bacterial expression system assessed as remaining unbound target protein level at 1000 nM by Kinomescan method relative to control"}, "[19]": {"molecular_target": "Serine/threonine-protein kinase WNK1 (Homo sapiens) (UniProt Q9H4A3)", "test": "Binding affinity to wild-type human partial length WNK1 (Q194 to A490 residues) expressed in mammalian expression system assessed as remaining unbound target protein level at 1000 nM by Kinomescan method relative to control"}, "Homo sapiens": {"organism": "Homo sapiens", "test": "Selectivity ratio of IC50 for recombinant GST-tagged human full length CDK14/cyclin Y (2 to end residues) to IC50 for recombinant full length His-tagged human CDK9/CyclinT1"}, "[20]": {"test": "Antiproliferative activity against Chinese hamster CHL cells after 72 hrs by Celltiter-Glo assay", "conditions": "Cricetulus griseus"}},
  "data": [
    {"smiles": "COCCN[C@H]1CC[C@H](Nc2cc(-c3csc(NCC4(C#N)CCOCC4)n3)c(Cl)cn2)CC1", "values": [
      {"measurement": "AUC(0-t)", "setting": "[1]", "result": 591, "unit": "ng·h/mL"},
      {"measurement": "MRT last", "setting": "[2]", "result": 1.25, "unit": "h"},
      {"measurement": "Activity", "setting": "[3]", "result": 100, "unit": "%"},
      {"measurement": "Activity", "setting": "[4]", "result": 97, "unit": "%"},
      {"measurement": "Activity", "setting": "[5]", "result": 99, "unit": "%"},
      {"measurement": "Activity", "setting": "[6]", "result": 5.2, "unit": "%"},
      {"measurement": "Activity", "setting": "[7]", "result": 85, "unit": "%"},
      {"measurement": "Activity", "setting": "[8]", "result": 97, "unit": "%"},
      {"measurement": "Activity", "setting": "[9]", "result": 84, "unit": "%"},
      {"measurement": "Activity", "setting": "[10]", "result": 60, "unit": "%"},
      {"measurement": "Activity", "setting": "[11]", "result": 94, "unit": "%"},
      {"measurement": "Activity", "setting": "[12]", "result": 92, "unit": "%"},
      {"measurement": "Activity", "setting": "[13]", "result": 85, "unit": "%"},
      {"measurement": "Activity", "setting": "[14]", "result": 59, "unit": "%"},
      {"measurement": "Activity", "setting": "[15]", "result": 100, "unit": "%"},
      {"measurement": "Activity", "setting": "[16]", "result": 98, "unit": "%"},
      {"measurement": "Activity", "setting": "[17]", "result": 60, "unit": "%"},
      {"measurement": "Activity", "setting": "[18]", "result": 98, "unit": "%"},
      {"measurement": "Activity", "setting": "[19]", "result": 100, "unit": "%"},
      {"measurement": "Ratio IC50", "setting": "Homo sapiens", "result": "> 1000"},
      {"measurement": "GI50", "setting": "[20]", "result": 1200, "unit": "nM"}
    ]}
  ]
}
